From ChEMBL document CHEMBL1123812, “Pyrroloisoquinoline antidepressants. 2. In-depth exploration of structure-activity relationships” (J Med Chem, 1987)
Blank lines part the entries; values can stand above or below the compound they belong to. Activity calls are given as the source filed them.

Legend:
[1] = system: Rattus norvegicus; assay: Ability to inhibit the uptake of tritiated serotonin(5-HT) at 0.1 mg/kg concentration; type: functional
[2] = biological target: Norepinephrine transporter (Rattus norvegicus) (UniProt Q9WTR4); assay: Ability to inhibit the uptake of [3H]norepinephrine (NE) 0.1 uM concentration at rat brain synaptosomes; type: functional, subcellular
Method in brief: (§1)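 Male Wistar rat brain synaptosomes (P2 fraction): hypothalamus for NE, striatum for DA, cerebral cortex for 5-HT. Buffer is Tris- or HEPES-buffered salt medium with glucose, ascorbate and nialamide, pH 7.4 at 37 °C. Preincubated 10 min at 37 °C with compound. Uptake started with [3H]NE 100–300 nM, [3H]DA 50–300 nM or [3H]5-HT 100–200 nM, incubated 3 min (DA) or 6–10 min (NE, 5-HT). Blanks held on ice. Filtered, counted by scintillation.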

[3] = species on record: Rattus norvegicus; assay: Ability to inhibit the uptake of tritiated serotonin (5-HT) at 0.1 uM concentration in rat synaptosomes; type: functional; conditions: Brain; method in brief: as §1
[4] = system: Mus musculus; assay: (§2) Ability to antagonise intraperitoneal dose; inactive (<10% antagonism) at 30 mgjkg is represented as I-30.; type: functional, organism-based
Method in brief: (§3)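 Nonfasted male Swiss Webster mice, 18–24 g, ten per dose level and in saline controls. Test compound given ip 30 min before tetrabenazine 32 mg/kg ip; dose expressed as free base. Motor activity and ptosis scored. Control response ≤90% corrected by Abbott's formula.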

[5] = species on record: Mus musculus; assay: Gross behavioral effects ascertained in mice; W indicates weak stimulant or depressant activity of little significance.; type: functional, organism-based
Method in brief: (§4)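 Male Swiss Webster mice, 18–24 g, three per dose, given ip doses of 1, 3, 10, 30, 100 and 300 mg/kg. Observed for gross behavior and held for 4 days. Scored as weak (W), stimulant (S), depressant (D) or convulsant (C).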

[6] = species on record: Mus musculus; assay: Gross behavioral effects ascertained in mice; C indicates overt convulsant; type: functional, organism-based; method in brief: as §4
[7] = system: Mus musculus; assay: Ability to antagonise intraperitoneal dose; inactive (<10% antagonism) at 30 mg/kg is represented as I-30.; type: functional, organism-based; parameters: dose 30 mg/kg; method in brief: as §3
[8] = biological target: Sodium-dependent serotonin transporter (Rattus norvegicus) (UniProt P31652); assay: Ability to inhibit the uptake of [3H]- serotonin(5-HT) 0.1 uM concentration at rat brain synaptosomes; type: functional, subcellular; method in brief: as §1
[9] = species on record: Rattus norvegicus; assay: Ability to inhibit the uptake of tritiated norepinephrine (NE) 0.1 uM concentration; type: functional; method in brief: as §1
[10] = system: Mus musculus; assay: as §2; type: functional, organism-based; method in brief: as §3; remark: listed apart in the source
[11] = biological target: Sodium-dependent dopamine transporter (Rattus norvegicus, UniProt P23977); assay: Inhibition of the uptake of tritiated dopamine (DA) in rat synaptosomes; type: subcellular, Brain
[12] = species on record: Mus musculus; assay: Antagonism of tetrabenazine (TBZ)-induced depression measured in mice by motor activity; type: functional; conditions: Mus musculus; read-out: ED50; method in brief: as §3
[13] = system: Mus musculus; assay: Ability to antagonise intraperitoneal 30 mg/kg dose; inactive (<10% antagonism) at 30 mgjkg is represented as I-30.; type: functional, organism-based; parameters: dose 30 mg/kg; method in brief: as §3
[14] = biological target: Sodium-dependent serotonin transporter (Rattus norvegicus) (UniProt P31652); assay: Inhibition of tritiated serotonin(5-HT) uptake at 0.1 uM concentration; type: functional; method in brief: as §1
[15] = biological target: T1, Serotonin 2 (5-HT2) receptor (Rattus norvegicus) (UniProt P30994+P08909+P14842); assay: Binding affinity towards 5-hydroxytryptamine 2 receptor at 1.0 uM concentration; type: protein assay
Method in brief: (§5)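 Rat brain crude synaptic membranes in 20 mM NaHEPES pH 7.5. Ligands: α1 cortex […] 0.4 nM, nonspecific with (-)-NE 100 μM, 30 min at 25 °C. […] D2 striatum [3H]spiperone 0.05 nM with (+)-butaclamol 1 μM, 45 min at 37 °C. S1 cortex [3H]5-HT 1 nM plus glutathione and MgCl2, with 5-HT 10 μM, 20 min at 37 °C. […] Samples filtered on GF/B and counted.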

[16] = biological target: Adrenergic receptor alpha-1 (Rattus norvegicus) (UniProt P15823+P23944+P43140); assay: Binding affinity towards alpha-1 adrenergic receptor at 1.0 uM concentration; type: protein assay; method in brief: as §5
[17] = species on record: Rattus norvegicus; assay: Ability to inhibit the uptake of tritiated norepinephrine (NE) at 0.1 uM concentration; type: functional; method in brief: as §1
[18] = biological target: Sodium-dependent dopamine transporter (Rattus norvegicus) (UniProt P23977); assay: Inhibition of tritiated dopamine (DA) uptake at 0.1 uM concentration; type: functional; method in brief: as §1
[19] = biological target: Muscarinic acetylcholine receptor (Rattus norvegicus) (UniProt P08482+P08483+P08485+P08911+P10980); assay: Binding affinity towards Muscarinic acetylcholine receptor at 10 uM concentration; type: protein assay
[20] = species on record: Mus musculus; assay: Gross behavioral effects ascertained in mice; S indicates significant stimulant properties.; type: functional, organism-based; method in brief: as §4
[21] = biological target: D(1A) dopamine receptor (Rattus norvegicus) (UniProt P18901); assay: Binding affinity towards Dopamine receptor D1 at 1.0 uM concentration; method in brief: as §5
[22] = biological target: Norepinephrine transporter (Rattus norvegicus, UniProt Q9WTR4); assay: Inhibition of uptake of tritiated norepinephrine (NE) in rat synaptosomes; type: subcellular, Brain
[23] = species on record: Rattus norvegicus; assay: Ability to inhibit the uptake of tritiated dopamine (DA); type: functional; method in brief: as §1
[24] = system: Rattus norvegicus; assay: Ability to inhibit the uptake of tritiated norepinephrine (NE) 0.1 mg/kg concentration; type: functional
[25] = species on record: Mus musculus; assay: Antagonism of tetrabenazine (TBZ)-induced depression in mice measured for ptosis; type: functional; conditions: Mus musculus; read-out: ED50; method in brief: as §3
[26] = system: Rattus norvegicus; assay: Ability to inhibit the uptake of tritiated serotonin(5-HT) 0.1 mg/kg concentration; type: functional
[27] = biological target: T1, Serotonin 2 (5-HT2) receptor (Rattus norvegicus); assay: Binding affinity towards 5-hydroxytryptamine 2 receptor; type: protein assay; conditions: concentration not given here; method in brief: as §5
[28] = species on record: Rattus norvegicus; assay: Ability to inhibit the uptake of tritiated dopamine (DA) 1 uM concentration; type: functional
Method in brief: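 Rat brain synaptosomal [3H]dopamine uptake: striatal P2 fraction, test compound at 1.00 μM. Preincubated at 37 °C, then 50–300 nM [3H]DA for 3 min. Blanks on ice. Filtration and scintillation counting; percent inhibition of control uptake.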

[29] = system: Mus musculus; assay: Ability to antagonise intraperitoneal administration; inactive (<10% antagonism) at 30 mgjkg is represented as I-30.; type: functional, organism-based; method in brief: as §3
[30] = biological target: D(2) dopamine receptor (Rattus norvegicus) (UniProt P61169); assay: Binding affinity towards dopamine receptor D2 at 1.0 uM concentration; method in brief: as §5
[31] = biological target: Serotonin 1 (5-HT1) receptor (Rattus norvegicus) (UniProt P28564+P30940+P19327+P28565); assay: Binding affinity towards serotonin S1 receptor at 1.0 uM; type: protein assay; method in brief: as §5
[32] = biological target: Sodium-dependent dopamine transporter (Rattus norvegicus) (UniProt P23977); assay: Ability to inhibit the uptake of [3H]dopamine (DA) 0.1 uM concentration at rat brain synaptosomes; type: functional, subcellular; method in brief: as §1
[33] = species on record: Mus musculus; assay: Gross behavioral effects ascertained in mice; D indicates significant depressant properties.; type: functional, organism-based
Method in brief: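 Male Swiss Webster albino mice, 18–24 g, three per dose, given ip 1, 3, 10, 30, 100 and 300 mg/kg. Gross behaviour observed and held 4 days. Estimated LD50 range from lethality count on day 4. Scored as weak stimulant/depressant, significant stimulant, significant depressant or overt convulsant.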

[34] = system: Mus musculus; assay: as §2; type: functional, organism-based; remark: listed apart in the source
Method in brief: (§6)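 Swiss Webster male albino mice, nonfasted, 18–24 g, 10 per dose and in saline control. Compound given ip 30 min before TBZ 32 mg/kg ip. Motor activity and ptosis scored. Response corrected by Abbott's formula when control response was 90% or less. Doses expressed as free base.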

[35] = system: Mus musculus; assay: as §2; type: functional, organism-based; method in brief: as §6; remark: listed apart in the source
[36] = species on record: Mus musculus; assay: Gross behavioral effects ascertained in mice; type: functional, organism-based; method in brief: as §4
[37] = system: Mus musculus; assay: Ability to antagonise intraperitoneal administration; weakly active (>=10% and <=30% antagonism) at 30 mg/kg is represented as >30; type: functional; conditions: ip; method in brief: as §3

T1 sequence (P08909 whole entry, looked up): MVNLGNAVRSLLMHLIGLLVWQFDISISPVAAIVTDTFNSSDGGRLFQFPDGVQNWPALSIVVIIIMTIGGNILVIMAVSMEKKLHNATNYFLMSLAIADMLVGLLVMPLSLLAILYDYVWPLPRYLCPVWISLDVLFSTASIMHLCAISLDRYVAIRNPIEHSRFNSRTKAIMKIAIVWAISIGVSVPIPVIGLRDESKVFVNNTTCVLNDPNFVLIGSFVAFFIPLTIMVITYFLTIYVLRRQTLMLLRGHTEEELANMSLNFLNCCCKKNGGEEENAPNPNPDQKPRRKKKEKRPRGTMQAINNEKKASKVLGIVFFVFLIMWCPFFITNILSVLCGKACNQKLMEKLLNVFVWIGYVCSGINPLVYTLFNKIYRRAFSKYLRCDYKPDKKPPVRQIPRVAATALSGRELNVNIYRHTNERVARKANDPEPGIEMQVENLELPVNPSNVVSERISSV
T1 sequence (P14842 whole entry, looked up): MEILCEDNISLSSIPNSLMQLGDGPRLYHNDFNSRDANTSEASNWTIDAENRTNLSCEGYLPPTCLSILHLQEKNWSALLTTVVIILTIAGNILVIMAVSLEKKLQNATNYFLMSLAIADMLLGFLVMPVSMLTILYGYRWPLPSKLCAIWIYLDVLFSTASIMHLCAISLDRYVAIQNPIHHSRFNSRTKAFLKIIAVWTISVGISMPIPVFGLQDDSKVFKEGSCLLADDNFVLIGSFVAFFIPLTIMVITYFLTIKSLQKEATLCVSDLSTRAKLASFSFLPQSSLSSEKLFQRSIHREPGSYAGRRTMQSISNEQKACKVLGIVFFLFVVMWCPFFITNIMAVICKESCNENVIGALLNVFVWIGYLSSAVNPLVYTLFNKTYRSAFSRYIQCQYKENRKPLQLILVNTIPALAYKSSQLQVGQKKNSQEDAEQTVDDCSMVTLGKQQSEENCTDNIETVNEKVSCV
T1 sequence (P30994 whole entry, looked up): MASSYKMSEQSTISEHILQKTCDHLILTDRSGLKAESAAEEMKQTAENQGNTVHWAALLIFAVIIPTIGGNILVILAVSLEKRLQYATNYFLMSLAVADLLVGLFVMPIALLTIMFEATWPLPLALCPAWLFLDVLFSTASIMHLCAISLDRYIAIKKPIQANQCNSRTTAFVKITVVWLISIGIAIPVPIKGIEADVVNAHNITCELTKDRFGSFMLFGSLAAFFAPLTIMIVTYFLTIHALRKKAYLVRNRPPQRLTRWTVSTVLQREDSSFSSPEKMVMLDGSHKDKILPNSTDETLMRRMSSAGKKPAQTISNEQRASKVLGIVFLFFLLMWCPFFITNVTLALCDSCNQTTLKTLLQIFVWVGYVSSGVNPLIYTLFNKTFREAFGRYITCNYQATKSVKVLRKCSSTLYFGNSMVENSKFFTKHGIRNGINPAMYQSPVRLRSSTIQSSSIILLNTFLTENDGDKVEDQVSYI
Norepinephrine transporter (Rattus norvegicus), sequence (Q9WTR4 as listed by the source): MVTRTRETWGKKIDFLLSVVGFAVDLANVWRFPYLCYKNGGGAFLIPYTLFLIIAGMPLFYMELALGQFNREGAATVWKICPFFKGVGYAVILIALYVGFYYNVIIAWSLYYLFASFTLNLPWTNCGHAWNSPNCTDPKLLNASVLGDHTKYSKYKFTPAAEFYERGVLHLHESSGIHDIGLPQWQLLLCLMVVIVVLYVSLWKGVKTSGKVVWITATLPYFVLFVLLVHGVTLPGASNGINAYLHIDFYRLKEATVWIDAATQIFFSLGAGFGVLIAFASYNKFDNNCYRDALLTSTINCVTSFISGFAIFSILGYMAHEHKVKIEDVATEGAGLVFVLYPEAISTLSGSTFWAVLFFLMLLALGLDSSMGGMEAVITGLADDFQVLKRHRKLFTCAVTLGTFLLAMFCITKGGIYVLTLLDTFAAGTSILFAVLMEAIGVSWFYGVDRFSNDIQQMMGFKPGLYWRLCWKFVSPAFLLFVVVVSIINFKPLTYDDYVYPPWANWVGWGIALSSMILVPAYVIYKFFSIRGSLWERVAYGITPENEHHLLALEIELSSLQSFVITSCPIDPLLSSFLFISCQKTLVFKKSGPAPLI
Sodium-dependent dopamine transporter, sequence (P23977 whole entry): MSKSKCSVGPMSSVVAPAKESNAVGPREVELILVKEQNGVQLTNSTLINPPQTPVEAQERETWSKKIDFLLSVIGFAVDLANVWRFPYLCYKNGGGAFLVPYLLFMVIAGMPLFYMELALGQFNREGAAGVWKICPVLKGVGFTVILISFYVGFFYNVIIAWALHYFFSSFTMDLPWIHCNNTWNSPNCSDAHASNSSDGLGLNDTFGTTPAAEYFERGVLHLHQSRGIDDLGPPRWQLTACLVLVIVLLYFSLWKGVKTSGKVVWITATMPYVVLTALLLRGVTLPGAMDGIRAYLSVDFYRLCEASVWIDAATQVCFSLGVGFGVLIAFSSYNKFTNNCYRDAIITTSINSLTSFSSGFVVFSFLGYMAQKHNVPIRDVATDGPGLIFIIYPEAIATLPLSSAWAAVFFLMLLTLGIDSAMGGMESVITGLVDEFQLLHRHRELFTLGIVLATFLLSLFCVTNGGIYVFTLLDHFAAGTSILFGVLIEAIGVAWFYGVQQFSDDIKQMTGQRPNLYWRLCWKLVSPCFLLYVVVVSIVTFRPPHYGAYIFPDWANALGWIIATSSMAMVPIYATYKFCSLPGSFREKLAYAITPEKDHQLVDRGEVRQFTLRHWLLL
Sodium-dependent serotonin transporter (Rattus norvegicus), sequence (P31652 whole entry): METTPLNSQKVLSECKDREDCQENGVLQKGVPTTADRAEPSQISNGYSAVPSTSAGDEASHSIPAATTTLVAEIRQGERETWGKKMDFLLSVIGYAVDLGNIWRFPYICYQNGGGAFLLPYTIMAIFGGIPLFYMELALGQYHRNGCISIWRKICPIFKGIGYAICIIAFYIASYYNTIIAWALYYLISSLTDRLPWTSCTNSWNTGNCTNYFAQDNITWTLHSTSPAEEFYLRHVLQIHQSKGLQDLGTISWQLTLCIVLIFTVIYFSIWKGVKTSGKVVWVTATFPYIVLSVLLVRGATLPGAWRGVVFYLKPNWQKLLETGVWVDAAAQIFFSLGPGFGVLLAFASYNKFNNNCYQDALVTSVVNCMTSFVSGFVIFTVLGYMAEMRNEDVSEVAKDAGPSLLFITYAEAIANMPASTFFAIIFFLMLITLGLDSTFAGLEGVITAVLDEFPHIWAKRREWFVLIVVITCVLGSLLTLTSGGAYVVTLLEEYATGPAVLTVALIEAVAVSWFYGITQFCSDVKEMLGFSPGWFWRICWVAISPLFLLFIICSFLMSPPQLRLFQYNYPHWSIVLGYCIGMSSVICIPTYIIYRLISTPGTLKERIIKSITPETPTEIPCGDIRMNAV
Norepinephrine transporter, sequence (Q9WTR4 whole entry): as the sequence (Q9WTR4 as listed by the source) above
Sodium-dependent dopamine transporter (Rattus norvegicus), sequence (P23977 whole entry): as the sequence (P23977 whole entry) above
D(2) dopamine receptor (Rattus norvegicus), sequence (P61169 whole entry): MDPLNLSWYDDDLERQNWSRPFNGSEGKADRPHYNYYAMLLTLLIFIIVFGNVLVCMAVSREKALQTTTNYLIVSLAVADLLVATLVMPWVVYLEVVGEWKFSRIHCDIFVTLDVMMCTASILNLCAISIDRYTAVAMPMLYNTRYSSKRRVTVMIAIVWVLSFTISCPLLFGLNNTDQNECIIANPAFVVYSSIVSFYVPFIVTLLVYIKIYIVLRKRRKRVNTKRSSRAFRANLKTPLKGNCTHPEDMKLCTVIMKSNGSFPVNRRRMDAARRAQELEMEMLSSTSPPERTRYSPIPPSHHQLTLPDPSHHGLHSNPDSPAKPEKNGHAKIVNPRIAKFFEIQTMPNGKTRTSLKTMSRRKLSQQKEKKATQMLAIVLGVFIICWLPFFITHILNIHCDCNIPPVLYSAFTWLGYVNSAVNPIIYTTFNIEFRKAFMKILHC
D(1A) dopamine receptor (Rattus norvegicus), sequence (P18901 whole entry): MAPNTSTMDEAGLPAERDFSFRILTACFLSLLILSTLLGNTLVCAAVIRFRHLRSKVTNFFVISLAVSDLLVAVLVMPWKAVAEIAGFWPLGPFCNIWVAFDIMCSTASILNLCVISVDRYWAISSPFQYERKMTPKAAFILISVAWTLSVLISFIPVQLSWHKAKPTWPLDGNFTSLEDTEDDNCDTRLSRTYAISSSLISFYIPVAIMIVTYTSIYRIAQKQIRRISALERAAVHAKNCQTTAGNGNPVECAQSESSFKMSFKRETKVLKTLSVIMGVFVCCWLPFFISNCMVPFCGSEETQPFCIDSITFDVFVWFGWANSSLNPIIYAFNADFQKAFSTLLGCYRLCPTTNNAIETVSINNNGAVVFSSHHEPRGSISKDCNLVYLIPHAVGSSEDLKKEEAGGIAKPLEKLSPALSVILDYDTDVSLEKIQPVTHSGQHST

Structure (SMILES): c1ccc([C@@H]2CN3CCC[C@H]3Cc3ccccc32)cc1
inhibition in vivo at 0.1 mg/kg [1]: 6%

Structure (SMILES): Br.c1ccc([C@H]2CN3CCC[C@H]3Cc3ccccc32)cc1
ED50 [12]: > 3 mg/kg | inhibition in vivo at 0.1 mg/kg [1]: 9%

Structure (SMILES): c1ccc(CCN2CCCC2c2ccccc2)cc1 (stereo not drawn)
ED50 [12]: ~10 mg/kg | behavior [5]: Weak | inhibition in vivo at 0.1 mg/kg [24]: 38% | ED50 [25]: ~10 mg/kg | inhibition in vivo at 0.1 mg/kg [26]: 4%

Structure (SMILES): Br.Cn1ccc2c1[C@H](c1ccccc1)CN1CCC[C@@H]21
ED50 [12]: > 30 mg/kg | behavior [5]: Weak | inhibition in vivo at 0.1 mg/kg [24]: 8% | ED50 [25]: > 30 mg/kg | inhibition in vivo at 0.1 mg/kg [26]: 6%

Structure (SMILES): c1ccc([C@@H]2CN3CCC[C@H]3c3[nH]c4ccccc4c32)cc1
behavior [33]: Significant depressant | ED50 [34]: inactive | inhibition in vivo at 0.1 mg/kg [24]: 7% | inhibition in vivo at 0.1 mg/kg [26]: -21% | ED50 [7]: inactive

Structure (SMILES): C[C@@]12CCCN1CCc1ccccc12
inhibition [2]: 6% | behavior [5]: Weak | ED50 [34]: inactive | Inhibition [28]: 15% | ED50 [35]: inactive | inhibition [8]: 2%

Structure (SMILES): c1ccc([C@@H]2CN3CC[C@H]3c3ccccc32)cc1
Ki [22]: 866 nM | ED50 [34]: inactive | Ki [11]: 1620 nM | ED50 [35]: inactive

Structure (SMILES): Br.CS(=O)(=O)c1ccc([C@@H]2CN3CCC[C@@H]3c3ccccc32)cc1
behavior [36]: inactive | ED50 [7]: inactive | ED50 at 30 mg/kg [37]: > 30 mg/kg

Structure (SMILES): COc1ccc([C@@H]2CN3CCCC3c3cc(OC)c(OC)cc32)cc1OC (stereo partly drawn)
ED50 [13]: inactive | inhibition [14]: 10% | behavior [6]: Overt convulsant | Ki [11]: 355 nM | Inhibition [17]: 18% | ED50 [7]: inactive

Now from value to compound, other results behind:

inhibition [2]: 21% | inhibition [8]: -10%
Structure (SMILES): c1ccc([C@@H]2CN3CCC[C@H]3c3ccccc32)cc1 [listing 1 of 2 here]
inhibition [3]: 1% | ED50 [4]: inactive | behavior [5]: Weak | behavior [6]: Overt convulsant | ED50 [7]: inactive

Ki [9]: 2 nM | Ki [11]: > 1000 nM | inhibition [8]: 4%
Structure (SMILES): C[C@@]12CCCCN1C[C@@H](c1ccccc1)c1ccccc12
ED50 [4]: inactive | behavior [6]: Overt convulsant | ED50 [10]: inactive

inhibition [14]: 12% | inhibition [15]: 88% | inhibition [16]: 90% | inhibition [18]: 0%
Structure (SMILES): Br.COc1cc([C@@H]2CN3CCC[C@H]3c3ccccc32)cc(OC)c1OC
ED50 [13]: inactive | behavior [5]: Partial stimulant | Inhibition [17]: 9% | ED50 [7]: inactive

inhibition [19]: 0% | inhibition [21]: 35%
Structure (SMILES): c1ccc([C@@H]2CN3CCC[C@@H]3c3ccccc32)cc1 (stereo in doubt; 7b)
behavior [20]: Stimulant

Ki [22]: 10.5 nM | Ki [23]: 36.4 nM | inhibition [8]: 15%
Structure (SMILES): C[C@@]12CCCCN1C[C@H](c1ccccc1)c1ccccc12
ED50 [4]: inactive | behavior [5]: Weak | ED50 [7]: inactive

inhibition [16]: 48% | inhibition [27]: 44%
Structure (SMILES): FC(F)(F)c1cccc([C@@H]2CN3CCC[C@@H]3c3ccccc32)c1 (stereo in doubt; (+)-37b)
behavior [5]: Partial stimulant

Ki [23]: ~100 nM
Structure (SMILES): c1ccc([C@@H]2CN3CCC[C@H]3c3ccccc32)cc1 [listing 2 of 2 here]

inhibition [2]: 0% | inhibition [8]: 0%
Structure (SMILES): c1ccc2c(c1)[C@H](C1CCCCC1)CN1CCC[C@@H]21
ED50 [4]: inactive | behavior [5]: Weak | Inhibition [28]: 31% | ED50 [29]: inactive

inhibition [30]: 9% | inhibition [27]: 45% | inhibition [31]: 58%
Structure (SMILES): FC(F)(F)c1cccc([C@@H]2CN3CCC[C@@H]3c3ccccc32)c1 (stereo in doubt; (-)-37b)

Ki [9]: ~100 nM | inhibition [32]: 4% | inhibition [8]: 22%
Structure (SMILES): FC(F)(F)c1cccc([C@@H]2CN3CCC[C@H]3c3cccc(Cl)c32)c1
